Assay results published in ChEMBL document CHEMBL3286131, “Design, synthesis and systematic evaluation of cytotoxic 3-heteroarylisoquinolinamines as topoisomerases inhibitors” (Eur J Med Chem, 2014).
“And” between values parts separate entries of the source, which are not always exact repeats. Equal values may be shown once.

Key:
[1] = target: T1, DNA topoisomerase 1 (Homo sapiens) (UniProt P11387); experiment: Inhibition of recombinant human DNA topoisomerase-1-mediated relaxation of supercoiled DNA pBR322 at 20 uM after 7 hrs using ethidium bromide staining by agarose gel electrophoresis analysis
T1 sequence (whole entry): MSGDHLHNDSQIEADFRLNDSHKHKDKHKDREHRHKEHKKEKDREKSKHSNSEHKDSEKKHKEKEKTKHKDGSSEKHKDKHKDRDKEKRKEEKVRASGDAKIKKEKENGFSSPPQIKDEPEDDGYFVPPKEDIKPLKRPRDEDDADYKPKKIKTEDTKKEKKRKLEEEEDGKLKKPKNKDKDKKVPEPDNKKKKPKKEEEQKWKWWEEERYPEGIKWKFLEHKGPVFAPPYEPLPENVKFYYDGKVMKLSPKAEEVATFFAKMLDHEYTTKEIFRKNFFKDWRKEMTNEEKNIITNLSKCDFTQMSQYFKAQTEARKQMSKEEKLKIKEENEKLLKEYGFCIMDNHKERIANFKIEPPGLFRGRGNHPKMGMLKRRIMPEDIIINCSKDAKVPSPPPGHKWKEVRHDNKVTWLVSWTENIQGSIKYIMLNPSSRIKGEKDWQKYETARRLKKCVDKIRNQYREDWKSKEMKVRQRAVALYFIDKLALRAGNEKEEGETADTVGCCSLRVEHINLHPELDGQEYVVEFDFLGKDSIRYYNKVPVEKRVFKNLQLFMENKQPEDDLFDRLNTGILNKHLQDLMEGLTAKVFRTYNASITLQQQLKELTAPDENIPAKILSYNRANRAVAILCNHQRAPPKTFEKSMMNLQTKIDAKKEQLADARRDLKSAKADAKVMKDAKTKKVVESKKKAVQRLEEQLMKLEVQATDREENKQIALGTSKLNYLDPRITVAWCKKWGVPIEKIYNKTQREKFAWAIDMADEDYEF
Summary of the method: (§1)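 pBR322 (100 ng) incubated with recombinant human topo I (0.4 units) ± compound for 30 min at 37 °C. Buffer: 10 mM Tris-HCl pH 7.9, 150 mM NaCl, 0.1% BSA, 1 mM spermidine, 5% glycerol. Quenched with sarcosyl stop solution. 1% agarose gel run at 15 V for 7 h in TAE, ethidium bromide stain, supercoiled DNA quantified under UV.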

[2] = target: DNA topoisomerase 2-alpha (Homo sapiens) (UniProt P11388); experiment: Inhibition of human DNA topoisomerase-2a-mediated relaxation of supercoiled DNA pBR322 at 20 uM after 4 hrs using ethidium bromide staining by agarose gel electrophoresis analysis
Chain of DNA topoisomerase 2-alpha (Homo sapiens) (P11388 whole entry): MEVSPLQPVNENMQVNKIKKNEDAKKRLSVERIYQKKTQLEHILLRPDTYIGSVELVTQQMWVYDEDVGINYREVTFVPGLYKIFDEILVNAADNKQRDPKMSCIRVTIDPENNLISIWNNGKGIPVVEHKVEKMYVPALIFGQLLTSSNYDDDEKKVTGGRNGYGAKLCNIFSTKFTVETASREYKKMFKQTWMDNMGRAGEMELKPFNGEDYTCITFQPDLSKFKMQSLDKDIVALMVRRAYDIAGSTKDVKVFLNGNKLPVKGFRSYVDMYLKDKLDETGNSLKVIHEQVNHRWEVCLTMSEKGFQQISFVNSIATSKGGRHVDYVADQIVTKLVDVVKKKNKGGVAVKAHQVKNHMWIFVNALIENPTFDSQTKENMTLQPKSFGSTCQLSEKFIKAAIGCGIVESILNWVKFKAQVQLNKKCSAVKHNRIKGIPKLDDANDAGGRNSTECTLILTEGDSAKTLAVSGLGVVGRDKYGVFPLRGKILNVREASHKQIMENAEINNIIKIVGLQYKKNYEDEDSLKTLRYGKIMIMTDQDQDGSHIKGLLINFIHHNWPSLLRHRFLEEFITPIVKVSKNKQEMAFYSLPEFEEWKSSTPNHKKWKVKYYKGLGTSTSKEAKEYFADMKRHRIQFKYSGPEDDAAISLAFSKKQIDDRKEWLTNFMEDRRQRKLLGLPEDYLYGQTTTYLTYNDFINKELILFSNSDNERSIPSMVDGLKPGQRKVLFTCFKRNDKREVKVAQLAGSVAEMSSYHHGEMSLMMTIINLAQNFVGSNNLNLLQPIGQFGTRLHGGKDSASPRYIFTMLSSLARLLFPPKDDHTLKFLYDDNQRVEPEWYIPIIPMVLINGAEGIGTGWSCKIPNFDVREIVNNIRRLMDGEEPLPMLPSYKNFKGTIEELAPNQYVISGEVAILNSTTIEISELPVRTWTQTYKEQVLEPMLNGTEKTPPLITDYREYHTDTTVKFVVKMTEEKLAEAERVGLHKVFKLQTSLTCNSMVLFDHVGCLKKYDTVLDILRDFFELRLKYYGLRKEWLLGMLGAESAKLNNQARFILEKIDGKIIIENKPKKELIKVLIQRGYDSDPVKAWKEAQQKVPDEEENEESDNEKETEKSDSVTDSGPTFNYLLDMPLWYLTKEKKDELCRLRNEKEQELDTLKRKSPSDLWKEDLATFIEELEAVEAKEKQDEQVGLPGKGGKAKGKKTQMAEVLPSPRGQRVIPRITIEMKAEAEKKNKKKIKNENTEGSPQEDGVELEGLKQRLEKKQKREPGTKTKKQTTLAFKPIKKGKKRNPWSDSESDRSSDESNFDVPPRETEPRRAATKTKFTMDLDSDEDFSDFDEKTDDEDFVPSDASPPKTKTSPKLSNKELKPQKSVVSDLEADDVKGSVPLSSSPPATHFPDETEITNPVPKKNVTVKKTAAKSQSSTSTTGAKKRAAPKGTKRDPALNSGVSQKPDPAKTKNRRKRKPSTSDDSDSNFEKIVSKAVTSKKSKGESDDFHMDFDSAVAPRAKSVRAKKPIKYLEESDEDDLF
Summary of the method: (§2)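 Supercoiled pBR322 (200 ng) incubated with human topo IIα (1 unit) ± compound for 30 min at 30 °C. Buffer: 10 mM Tris-HCl pH 7.9, 50 mM NaCl, 50 mM KCl, 5 mM MgCl2, 1 mM EDTA, 1 mM ATP, BSA. Stopped with EDTA. 1% agarose gel run at 25 V for 4 h in TAE, ethidium bromide stain, supercoiled DNA quantified by UV imaging.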

[3] = target: T1, DNA topoisomerase 1 (Homo sapiens); experiment: Inhibition of recombinant human DNA topoisomerase-1-mediated relaxation of supercoiled DNA pBR322 at 100 uM after 7 hrs using ethidium bromide staining by agarose gel electrophoresis analysis; summary of the method: as §1
[4] = target: DNA topoisomerase 2-alpha (Homo sapiens) (UniProt P11388); experiment: Inhibition of human DNA topoisomerase-2a-mediated relaxation of supercoiled DNA pBR322 at 100 uM after 4 hrs using ethidium bromide staining by agarose gel electrophoresis analysis; summary of the method: as §2
[5] = tested on: HeLa; experiment: Cell cycle arrest in human HeLa cells assessed as accumulation at G2/M phase phase after 24 hrs using […] by flow cytometry analysis relative to control; type: functional, cell-based
Summary of the method: (§3)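 HeLa cells exposed to graded compound concentrations for 24 h, harvested by centrifugation, PBS-washed twice, fixed overnight on ice in 70% ethanol. Stained with 10 μg/mL propidium iodide plus 0.5 mg/mL RNase and 0.1% Triton X-100 in PBS, 30 min at 37 °C in the dark. Flow cytometry gates: sub-G0/G1, G0/G1, S, G2/M.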

[6] = tested on: HeLa; experiment: Cell cycle arrest in human HeLa cells assessed as accumulation at sub-G0/G1 phase after 24 hrs using […] by flow cytometry analysis relative to control; type: functional, cell-based; summary of the method: as §3
[7] = Cytotoxicity against human MCF10A cells after 2 days; type: cell-based, MCF-10A; conditions: Homo sapiens, MCF-10A, 48 h
Summary of the method: (§4)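 Cells seeded at 2-4 × 10^4 per well in medium with 10% FBS and incubated overnight at 37 °C, 5% CO2. Graded compound concentrations added on day 2. CCK-8 reagent added on day 4 for a further 4 h, absorbance read at 450 nm. IC50 from a four-parameter logistic fit; mean ± S.D. of three experiments run in triplicate.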

[8] = tested on: T47D; experiment: Cytotoxicity against human T47D cells after 2 days; type: functional, cell-based; conditions: Homo sapiens, T47D, 48 h; summary of the method: as §4
[9] = tested on: DU-145; experiment: Cytotoxicity against human DU145 cells after 2 days; type: functional, cell-based; conditions: Homo sapiens, DU-145, 48 h; summary of the method: as §4
[10] = Cytotoxicity against human HCT15 cells after 2 days; type: functional, cell-based, HCT-15; conditions: Homo sapiens, HCT-15, 48 h; summary of the method: as §4

Compound | inhibition [1] | inhibition [2] | inhibition [3] | inhibition [4] | Activity [5] | Activity [6] | IC50 [7] [µM] | IC50 [8] [µM] | IC50 [9] [µM] | IC50 [10] [µM]
c1csc(-c2cc3ccccc3c(N3CCNCC3)n2)c1 | 0.6% and 4.8% | 0% | – | – | – | – | – | – | – | –
Cc1ccc2c(N3CCNCC3)nc(-c3cccs3)cc2c1 | 0% | 0% | 59% and 59.6% | – | – | – | – | – | – | –
Nc1nc(-c2cccs2)cc2ccccc12 | – | 0% | 0% | 14.6% and 22.5% | Dose-dependent effect | Dose-dependent effect | – | – | – | –
Cc1ccc2c(N3CCCCC3)nc(-c3cccs3)cc2c1 | 0% | 1.1% | – | – | – | – | – | – | – | –
c1csc(-c2cc3ccccc3c(N3CCCCC3)n2)c1 | – | 0.5% and 1.8% | 0% | 42.9% and 48.1% | – | – | – | – | – | –
Cc1ccc2c(NCc3ccccc3)nc(-c3cccs3)cc2c1 | – | 1.1% | 0% | 68.9% | – | – | > 50 | 6.57 | > 50 | 8.62
